Data published in ChEMBL document CHEMBL4270541, “Synthesis and antimicrobial evaluation of amino sugar-based naphthoquinones and isoquinoline-5,8-diones and their halogenated compounds” (Eur J Med Chem, 2018).
Converted amounts (≈) assume the structure as drawn. The source made the active and inactive calls. The calls are words filed in the database; no cut-off is given here.

Legend:
Enterococcus faecalis = test: Antimicrobial activity against Enterococcus faecalis INCQS 00234 ATCC 29212 assessed as zone of inhibition at 5 mg/ml after 18 to 24 hrs by disc diffusion method; assay type: functional; conditions: ATCC 29212 INCQS 00234, read-out: IZ
Staphylococcus aureus [1] = test: Antimicrobial activity against Staphylococcus aureus INCQS 00015 ATCC 25923 assessed as zone of inhibition at 5 mg/ml after 18 to 24 hrs by disc diffusion method; assay type: functional; conditions: read-out: IZ
[2] = system: Staphylococcus epidermidis; test: Antimicrobial activity against Staphylococcus epidermidis INCQS 00016 ATCC 12228 assessed as zone of inhibition at 5 mg/ml after 18 to 24 hrs by disc diffusion method; assay type: functional; conditions: ATCC 12228 INCQS 00016, read-out: IZ
Staphylococcus simulans [3] = test: Antimicrobial activity against Staphylococcus simulans INCQS 00254 ATCC 27851 assessed as zone of inhibition at 5 mg/ml after 18 to 24 hrs by disc diffusion method; assay type: functional; conditions: read-out: IZ
Staphylococcus aureus [4] = test: Antimicrobial activity against methicillin-resistant Staphylococcus aureus BMB9393 assessed as zone of inhibition at 5 mg/ml after 18 to 24 hrs by disc diffusion method; assay type: functional; conditions: read-out: IZ
Escherichia coli [5] = test: Antimicrobial activity against Escherichia coli INCQS 00033 ATCC 25922 assessed as zone of inhibition at 5 mg/ml after 18 to 24 hrs by disc diffusion method; assay type: functional; conditions: ATCC 25922 INCQS 00033, read-out: IZ
Proteus mirabilis = test: Antimicrobial activity against Proteus mirabilis INCQS 00095 ATCC 15290 assessed as zone of inhibition at 5 mg/ml after 18 to 24 hrs by disc diffusion method; assay type: functional; conditions: read-out: IZ
Klebsiella pneumoniae = test: Antimicrobial activity against Klebsiella pneumoniae INCQS 00083 ATCC 4352 assessed as zone of inhibition at 5 mg/ml after 18 to 24 hrs by disc diffusion method; assay type: functional; conditions: read-out: IZ
Pseudomonas aeruginosa [6] = test: Antimicrobial activity against Pseudomonas aeruginosa INCQS 00099 ATCC 27853 assessed as zone of inhibition at 5 mg/ml after 18 to 24 hrs by disc diffusion method; assay type: functional; conditions: read-out: IZ
[7] = system: Staphylococcus epidermidis; test: Antimicrobial activity against Staphylococcus epidermidis INCQS 00016 ATCC 12228 after 24 hrs by microdilution assay; assay type: functional; conditions: ATCC 12228 INCQS 00016, 24 h
[8] = system: Staphylococcus epidermidis; test: Ratio of MBC99.9 to MIC for Staphylococcus epidermidis INCQS 00016 ATCC 12228; assay type: functional, ATCC 12228 INCQS 00016
How it was run: (§1)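 MBC/MIC ratio from the 24 h, 37°C microdilution MIC and the agar-plating MBC (99.9% growth inhibition). A ratio ≤2 was classed as bactericidal and ≥4 as bacteriostatic.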

[9] = system: Staphylococcus epidermidis; test: Bactericidal activity against Staphylococcus epidermidis INCQS 00016 ATCC 12228 incubated for 24 hrs followed by transfer of microbial suspension to agar plates and measured after 24 hrs post transfer by resazurin dye-based colorimetric analysis; assay type: functional; conditions: ATCC 12228 INCQS 00016, 24 h, read-out: MBC99.9
How it was run: (§2)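 For MBC, 10 µL from each clear MIC well was plated on agar and incubated 24 h at 37°C. MBC is the minimum concentration inhibiting 99.9% of growth. […] Triplicate.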

[10] = Hemolytic activity against human erythrocytes assessed as hemolysis at 200 ug/ml after 3 hrs by spectrophotometric analysis relative to control; assay type: ADME, cell-based, Erythrocyte; conditions: read-out: Activity
How it was run: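 Erythrocytes collected in citrate tubes, washed three times with PBS pH 7.4 by centrifugation and resuspended in PBS. Incubated with compounds at 200 µg/mL for 3 h at 37°C. Released hemoglobin was read in the supernatant at 545 nm against 1% Triton X-100 (complete lysis) and 1% DMSO (negative control). Below 10% hemolysis was taken as hemocompatible. Three independent experiments.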

Staphylococcus aureus [11] = test: Antimicrobial activity against Staphylococcus aureus INCQS 00015 ATCC 25923 at 256 ug/ml after 24 hrs by microdilution assay; assay type: functional, organism-based
Staphylococcus simulans [12] = test: Antimicrobial activity against Staphylococcus simulans INCQS 00254 ATCC 27851 at 256 ug/ml after 24 hrs by microdilution assay; assay type: functional, organism-based
Staphylococcus aureus [13] = test: Antimicrobial activity against methicillin-resistant Staphylococcus aureus BMB9393 at 256 ug/ml after 24 hrs by microdilution assay; assay type: functional, organism-based
Escherichia coli [14] = test: Antimicrobial activity against Escherichia coli INCQS 00033 ATCC 25922 at 256 ug/ml after 24 hrs by microdilution assay; assay type: functional, organism-based; conditions: ATCC 25922 INCQS 00033
Pseudomonas aeruginosa [15] = test: Antimicrobial activity against Pseudomonas aeruginosa INCQS 00099 ATCC 27853 at 256 ug/ml after 24 hrs by microdilution assay; assay type: functional, organism-based
Staphylococcus aureus [16] = test: Bactericidal activity against Staphylococcus aureus INCQS 00015 ATCC 25923 at 256 ug/ml incubated for 24 hrs followed by transfer of microbial suspension to agar plates and measured after 24 hrs post transfer by resazurin dye-based colorimetric analysis; assay type: functional, organism-based; how it was run: as §2
Staphylococcus simulans [17] = test: Bactericidal activity against Staphylococcus simulans INCQS 00254 ATCC 27851 at 256 ug/ml incubated for 24 hrs followed by transfer of microbial suspension to agar plates and measured after 24 hrs post transfer by resazurin dye-based colorimetric analysis; assay type: functional, organism-based; how it was run: as §2
Staphylococcus aureus [18] = test: Bactericidal activity against methicillin-resistant Staphylococcus aureus BMB9393 at 256 ug/ml incubated for 24 hrs followed by transfer of microbial suspension to agar plates and measured after 24 hrs post transfer by resazurin dye-based colorimetric analysis; assay type: functional, organism-based
How it was run: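 From MIC wells with no visible growth, 10 µL is transferred to agar plates and incubated 24 h at 37°C. MBC is the minimum concentration inhibiting 99.9% of growth. […] Triplicate.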

Escherichia coli [19] = test: Bactericidal activity against Escherichia coli INCQS 00033 ATCC 25922 at 256 ug/ml incubated for 24 hrs followed by transfer of microbial suspension to agar plates and measured after 24 hrs post transfer by resazurin dye-based colorimetric analysis; assay type: functional, organism-based; conditions: ATCC 25922 INCQS 00033; how it was run: as §2
Pseudomonas aeruginosa [20] = test: Bactericidal activity against Pseudomonas aeruginosa INCQS 00099 ATCC 27853 at 256 ug/ml incubated for 24 hrs followed by transfer of microbial suspension to agar plates and measured after 24 hrs post transfer by resazurin dye-based colorimetric analysis; assay type: functional, organism-based; how it was run: as §2
Escherichia coli [21] = test: Antimicrobial activity against Escherichia coli INCQS 00033 ATCC 25922 after 24 hrs by microdilution assay; assay type: functional; conditions: ATCC 25922 INCQS 00033, 24 h
Pseudomonas aeruginosa [22] = test: Antimicrobial activity against Pseudomonas aeruginosa INCQS 00099 ATCC 27853 after 24 hrs by microdilution assay; assay type: functional; conditions: INCQS 00099 ATCC 27853, 24 h
Escherichia coli [23] = test: Bactericidal activity against Escherichia coli INCQS 00033 ATCC 25922 incubated for 24 hrs followed by transfer of microbial suspension to agar plates and measured after 24 hrs post transfer by resazurin dye-based colorimetric analysis; assay type: functional; conditions: ATCC 25922 INCQS 00033, 24 h, read-out: MBC99.9; how it was run: as §2
Pseudomonas aeruginosa [24] = test: Bactericidal activity against Pseudomonas aeruginosa INCQS 00099 ATCC 27853 incubated for 24 hrs followed by transfer of microbial suspension to agar plates and measured after 24 hrs post transfer by resazurin dye-based colorimetric analysis; assay type: functional; conditions: INCQS 00099 ATCC 27853, 24 h, read-out: MBC99.9; how it was run: as §2
Escherichia coli [25] = test: Ratio of MBC99.9 to MIC for Escherichia coli INCQS 00033 ATCC 25922; assay type: functional, ATCC 25922 INCQS 00033; how it was run: as §1
Pseudomonas aeruginosa [26] = test: Ratio of MBC99.9 to MIC for Pseudomonas aeruginosa INCQS 00099 ATCC 27853; assay type: functional; how it was run: as §1
[27] = system: Staphylococcus epidermidis; test: Antimicrobial activity against Staphylococcus epidermidis INCQS 00016 ATCC 12228 at 256 ug/ml after 24 hrs by microdilution assay; assay type: functional, organism-based; conditions: ATCC 12228 INCQS 00016
[28] = system: Staphylococcus epidermidis; test: Bactericidal activity against Staphylococcus epidermidis INCQS 00016 ATCC 12228 at 256 ug/ml incubated for 24 hrs followed by transfer of microbial suspension to agar plates and measured after 24 hrs post transfer by resazurin dye-based colorimetric analysis; assay type: functional, organism-based; conditions: ATCC 12228 INCQS 00016; how it was run: as §2

SMILES	zone of inhibition at 5000 µg/mL (Enterococcus faecalis)	zone of inhibition at 5000 µg/mL (Staphylococcus aureus [1])	zone of inhibition at 5000 µg/mL [2]	zone of inhibition at 5000 µg/mL (Staphylococcus simulans [3])	zone of inhibition at 5000 µg/mL (Staphylococcus aureus [4])	zone of inhibition at 5000 µg/mL (Escherichia coli [5])	zone of inhibition at 5000 µg/mL (Proteus mirabilis)	zone of inhibition at 5000 µg/mL (Klebsiella pneumoniae)	zone of inhibition at 5000 µg/mL (Pseudomonas aeruginosa [6])	MIC [7]	Ratio [8]	MBC [9]	hemolysis at 3 h, 200 ug/ml [10]	Activity (Staphylococcus aureus [11])	Activity (Staphylococcus simulans [12])	Activity (Staphylococcus aureus [13])	Activity (Escherichia coli [14])	Activity (Staphylococcus aureus [16])	Activity (Staphylococcus simulans [17])	Activity (Staphylococcus aureus [18])	further results
COC(=O)c1c(C)nc(C)c2c1C(=O)C(Br)=C(NC[C@H]1O[C@@H]3OC(C)(C)O[C@@H]3[C@H]1O)C2=O	0 mm	0 mm	7 mm	0 mm	0 mm	0 mm	0 mm	0 mm	0 mm	64 µg/mL (≈ 125 µM)	1	64 µg/mL (≈ 125 µM)	< 10%	inactive	inactive	inactive	inactive	inactive	inactive	inactive	Activity (Pseudomonas aeruginosa [15]): inactive; Activity (Escherichia coli [19]): inactive; Activity (Pseudomonas aeruginosa [20]): inactive
COC(=O)c1c(C)nc(C)c2c1C(=O)C(Cl)=C(NC[C@H]1O[C@@H]3OC(C)(C)O[C@@H]3[C@H]1O)C2=O	0 mm	0 mm	8 mm	0 mm	0 mm	0 mm	0 mm	0 mm	0 mm	32 µg/mL (≈ 68.5 µM)	1	32 µg/mL (≈ 68.5 µM)	10.1 to 14.4%	inactive	inactive	inactive	inactive	inactive	inactive	inactive	Activity (Pseudomonas aeruginosa [15]): inactive; Activity (Escherichia coli [19]): inactive; Activity (Pseudomonas aeruginosa [20]): inactive
CC1(C)O[C@H]2[C@@H](O1)[C@@H](CNC1=C(Cl)C(=O)c3ccccc3C1=O)O[C@@H]1OC(C)(C)O[C@@H]12	0 mm	9 mm	8 mm	0 mm	0 mm	12 mm	0 mm	0 mm	13 mm				< 10%	inactive	inactive	inactive		inactive	inactive	inactive	MIC (Escherichia coli [21]): 16 µg/mL (≈ 35.6 µM); MIC (Pseudomonas aeruginosa [22]): 32 µg/mL (≈ 71.1 µM); MBC (Escherichia coli [23]): 16 µg/mL (≈ 35.6 µM); MBC (Pseudomonas aeruginosa [24]): 32 µg/mL (≈ 71.1 µM); Ratio (Escherichia coli [25]): 1; Ratio (Pseudomonas aeruginosa [26]): 1; Activity [27]: inactive; Activity [28]: inactive
COC(=O)c1c(C)nc(C)c2c1C(=O)C(Br)=C(NC[C@H]1O[C@@H](OC)[C@@H]3OC(C)(C)O[C@@H]31)C2=O	0 mm	13 mm	11 mm	0 mm	12 mm	17 mm	0 mm	0 mm	17 mm				< 10%	inactive	inactive	inactive		inactive	inactive	inactive	MIC (Escherichia coli [21]): 8 µg/mL (≈ 15.2 µM); MIC (Pseudomonas aeruginosa [22]): 8 µg/mL (≈ 15.2 µM); MBC (Escherichia coli [23]): 8 µg/mL (≈ 15.2 µM); MBC (Pseudomonas aeruginosa [24]): 8 µg/mL (≈ 15.2 µM); Ratio (Escherichia coli [25]): 1; Ratio (Pseudomonas aeruginosa [26]): 1; Activity [27]: inactive; Activity [28]: inactive
